# Vif inh: inhibitors of HIV Vif | AID 602346 | 340,000 compounds, 0.35% hits | HEK293T cells, Vif self-association by quenched fluorescence, imaging, 24 h | inhibition, % at 7.49 µM; in the data active = inhibition above about 50%, passing the limit was not always enough
# V-ATPase pH: alters yeast V-ATPase proton transport; 350,000 compounds, 0.37% hits; S. cerevisiae, pHLuorin cytosolic pH fluorescence; AID 504577; response, % at 10 µM; in the data active = response mostly above about 7.3%, no sharp cut-off; inactive = mostly below about 5.4%; also: actives read high
# SR-BI DiI inh: blocks mouse SR-BI lipid uptake from DiI-HDL. Q61009. ldlA[mSR-BI] CHO cells, DiI-HDL uptake fluorescence, 3 h. inhibition, % at 12.5 µM. 320,000 compounds, 0.96% hits. AID 488896;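 active = mean replicate inhibition of at least 70% and a set share of replicates each scoring 70 or more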;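 also: 0% = median of neutral control wells and 100% = median of positive control wells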
# Target sequence (Q61009 whole entry, looked up): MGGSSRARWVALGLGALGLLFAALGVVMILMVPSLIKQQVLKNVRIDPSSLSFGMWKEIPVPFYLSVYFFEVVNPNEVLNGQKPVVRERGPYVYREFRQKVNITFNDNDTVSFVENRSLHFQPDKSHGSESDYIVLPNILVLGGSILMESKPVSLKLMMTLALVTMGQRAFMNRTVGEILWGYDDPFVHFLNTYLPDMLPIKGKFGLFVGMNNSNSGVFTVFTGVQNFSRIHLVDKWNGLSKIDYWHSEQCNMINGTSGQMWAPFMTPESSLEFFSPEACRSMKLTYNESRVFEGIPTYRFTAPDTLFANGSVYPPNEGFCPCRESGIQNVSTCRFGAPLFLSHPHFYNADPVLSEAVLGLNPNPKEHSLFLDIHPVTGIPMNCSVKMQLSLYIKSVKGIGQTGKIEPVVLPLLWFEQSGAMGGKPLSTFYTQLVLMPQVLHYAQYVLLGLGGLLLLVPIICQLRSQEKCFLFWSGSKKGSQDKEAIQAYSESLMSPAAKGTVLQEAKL
# NTR1 ag: agonists of human neurotensin receptor NTR1; P30989; NTR1-U2OS beta-arrestin-GFP spot imaging, agonist mode; activation, % at 20 µM; 330,000 compounds, 0.17% hits; AID 493036;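 active = activation at or above 40% of the spot to cytoplasm intensity ratio, with at least 20 cells analyzed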;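 also: 0% = DMSO without peptide and 100% = 100 nM NTR1 peptide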
# SR-BI DiI-HDL act: activators of SR-BI mediated HDL lipid uptake; 320,000 compounds, 0.096% hits; CHO ldlA[mSR-BI] cells, DiI-HDL uptake fluorescence, 3 h; 100 = double the neutral-control signal; activation, % at 12.5 µM;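 active = mean replicate activation of at least 60% and every replicate at or above 60%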;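 also: 0% = median plate neutral-control signal and 100% = twice that signal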
#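 Material: SR-BI-overexpressing, LDLR-lacking CHO cells | Dosing: Single compound concentration, delivered by pin transfer | Probe or stimulus: Labelled HDL, 10 µg/mL | Signal: Bottom-read cell fluorescence after medium removal, ex 550/em 595 nm | Schedule: 3 h, 37 °C | Evaluation: HDL uptake via cellular fluorescence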
# CaV13 FRET inh: Disruptors of the CACNA1D IQ motif to Ca2+-dependent inactivation inhibitor domain association, primary screening, Förster resonance energy transfer in intact living …. inhibition, % at 12.3 µM. 340,000 compounds, 0.098% hits. AID 743397. HEK cells, CFP/YFP FRET ICDI-IQ, plate reader, 10 min; percent FRET-ratio fall versus neutral wells;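 active = mean replicate inhibition of at least 30% and at least 1% of replicates passing that level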;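 also: 0% = median of the neutral control wells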
# * marks the source's active call; other numbers are inactive results; ? = inconclusive; / = not tested or not shown. An excerpt weighted towards active compounds, which were near 1.7% of everything screened.
SMILES,Vif inh,V-ATPase pH,SR-BI DiI inh,NTR1 ag,SR-BI DiI-HDL act,CaV13 FRET inh
COCCN(CC(=O)NC1CCCCC1)C(=O)CCCC(=O)Nc1ccccn1,/,-2,5,1,-5,-3
CC1(C(=O)NS(=O)(=O)c2cccc(OC(F)F)c2)CCN1C(=O)c1ccco1 (stereo not given),59*,/,/,/,/,-7
COc1ccc(-c2csc(C(C)(NC(C)=O)c3ccccc3)n2)cn1 (stereo not given),3,/,/,/,/,-11
N#C/C(=C/c1ccc(N2CCOCC2)o1)c1ccc(Cl)cc1,21,-1,85*,/,-85,-3
Cc1ccccc1COn1nnc2ccc(S(=O)(=O)N3CCOCC3)cc21,?,2,-11,0,11,-6
C=CCN(CC=C)C(=O)c1ccc(OC2CCN(S(=O)(=O)N(C)C)CC2)cc1,16,1,4,1,-4,-2
CC(C)C[C@H]1CN=C(Nc2ccccc2)N1CC1CCCC1,-1,-1,-5,-2,5,-9
O=C1C(NS(=O)(=O)c2cccs2)=C(N2CCN(c3cccc(Cl)c3)CC2)C(=O)c2ccccc21,-5,/,81*,2,-81,/
C=CCN(c1ccccc1)S(=O)(=O)c1cccc(C(=O)NNC(=O)c2ccccc2O)c1,-5,0,87*,2,-87,-6
Cc1cc(NC(=O)c2cc3cccc([N+](=O)[O-])c3[nH]2)ccc1F,-10,0,77*,10,-77,-4
COc1ccc(N2CCC(CNC(=O)Nc3ccc(C)c(C)c3)C2)cc1 (stereo not given),2,4,25,-2,-25,-6
CC(=O)N1CCN(C(=O)c2cc(S(=O)(=O)Nc3ccc(S(C)(=O)=O)cc3)ccc2Cl)CC1,-8,-2,-43,2,43,-2
S=C1NC(c2ccccc2)=CC(c2ccccc2)N1 (stereo not given),1,0,82*,1,-82,8
Cc1cccc(-n2c(=O)c3ccccc3n3c(=S)[nH]nc23)c1C,3,-4,-20,0,20,-3
Cc1ccc(N2CC(C(=O)Nc3ccc(S(=O)(=O)N4CCOCC4)cc3)CC2=O)cc1Cl (stereo not given),8,1,3,1,-3,-2
O=C(O)c1ccc(Nc2nc3ccc(Cl)cc3[nH]2)cc1,-6,3,-13,-1,13,-9
O=C(CN(Cc1ccco1)C(=O)Cn1nnc(-c2ccc(F)cc2)n1)NC1CCCC1,/,9,18,-1,-18,-3
O=C(NCC1CCCO1)c1onc(CSc2ccc(F)c(F)c2)c1C(=O)O (stereo not given),-4,2,-16,-1,16,-11
O=C(Nc1cccc([N+](=O)[O-])c1)OCc1ccc2c(c1)OCO2,/,/,/,/,/,-13
N#CC(=Cc1ccccn1)c1nc(-c2ccc(Cl)cc2)cs1,103*,1,/,/,/,-8
O=C(Nc1ccnc(-c2cccnc2)n1)c1cccs1,119*,-2,11,2,-11,4
COc1ccc(C(=O)Nc2ccc(N3CCN(C(=O)c4cccs4)CC3)cc2)cc1Br,-19,2,72*,0,-72,-2
CCC(C)Sc1cc(-c2nc3ccccn3c2NC2CCCCC2)ccc1OC (stereo not given),-2,0,-66,15,66*,0
COc1cc2[nH]c(C(=O)Nc3ccc4c(c3)OCCO4)cc2c(OC)c1OC,-6,4,86*,1,-86,-5
C=COCCNC(=O)Nc1ccc(Cl)cc1Cl,-41,1,72*,0,-72,/
Cc1ccc(Cn2c(=N)c(S(=O)(=O)c3ccc(Br)cc3)cc3c(=O)n4ccccc4nc32)cc1,53*,-4,-11,0,11,/
N#Cc1cc(F)cc(OCCCN2CCC(C(O)(c3ccccc3)c3ccccc3)CC2)c1,/,/,/,/,/,-9

# Screens deposited in PubChem by several laboratories.
